We go through 16 compounds from PubChem BioAssay.

As usually defined, the viability is a read-out of living cells in per cent, often relative to untreated cells. What is called inhibition is the change of the read-out against control, counted positive when it falls.

The nature of assay [1]: Her2 expression decrease, cell viability multiplex – SKBR3 breast tumor cells, AlphaScreen, ATP viability, primary screen (AID 461;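 active = Her2 level under about 52% in both replicate screens, with viability over 70% of control, limit read from the data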;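 as to Her2 level: lower value means less Her2 protein in the cells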;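 as to viability: percent of carrier control wells set as 100% viability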). Particulars: SKBR3 Her2 protein level, 18-24 h, measured here: SKBR3 viability, ATP luminescence, at 10 µM. On the technique in general: In Alpha technology, singlet oxygen from a donor bead excites a nearby acceptor bead.
Assay [2] deals with Receptor tyrosine-protein kinase erbB-2 (Homo sapiens) (UniProt P04626). Described as above. Particulars: 18-24 h, at 10 µM, stronger effect = lower value.
Sequence of Receptor tyrosine-protein kinase erbB-2 (Homo sapiens) (P04626 whole entry, looked up): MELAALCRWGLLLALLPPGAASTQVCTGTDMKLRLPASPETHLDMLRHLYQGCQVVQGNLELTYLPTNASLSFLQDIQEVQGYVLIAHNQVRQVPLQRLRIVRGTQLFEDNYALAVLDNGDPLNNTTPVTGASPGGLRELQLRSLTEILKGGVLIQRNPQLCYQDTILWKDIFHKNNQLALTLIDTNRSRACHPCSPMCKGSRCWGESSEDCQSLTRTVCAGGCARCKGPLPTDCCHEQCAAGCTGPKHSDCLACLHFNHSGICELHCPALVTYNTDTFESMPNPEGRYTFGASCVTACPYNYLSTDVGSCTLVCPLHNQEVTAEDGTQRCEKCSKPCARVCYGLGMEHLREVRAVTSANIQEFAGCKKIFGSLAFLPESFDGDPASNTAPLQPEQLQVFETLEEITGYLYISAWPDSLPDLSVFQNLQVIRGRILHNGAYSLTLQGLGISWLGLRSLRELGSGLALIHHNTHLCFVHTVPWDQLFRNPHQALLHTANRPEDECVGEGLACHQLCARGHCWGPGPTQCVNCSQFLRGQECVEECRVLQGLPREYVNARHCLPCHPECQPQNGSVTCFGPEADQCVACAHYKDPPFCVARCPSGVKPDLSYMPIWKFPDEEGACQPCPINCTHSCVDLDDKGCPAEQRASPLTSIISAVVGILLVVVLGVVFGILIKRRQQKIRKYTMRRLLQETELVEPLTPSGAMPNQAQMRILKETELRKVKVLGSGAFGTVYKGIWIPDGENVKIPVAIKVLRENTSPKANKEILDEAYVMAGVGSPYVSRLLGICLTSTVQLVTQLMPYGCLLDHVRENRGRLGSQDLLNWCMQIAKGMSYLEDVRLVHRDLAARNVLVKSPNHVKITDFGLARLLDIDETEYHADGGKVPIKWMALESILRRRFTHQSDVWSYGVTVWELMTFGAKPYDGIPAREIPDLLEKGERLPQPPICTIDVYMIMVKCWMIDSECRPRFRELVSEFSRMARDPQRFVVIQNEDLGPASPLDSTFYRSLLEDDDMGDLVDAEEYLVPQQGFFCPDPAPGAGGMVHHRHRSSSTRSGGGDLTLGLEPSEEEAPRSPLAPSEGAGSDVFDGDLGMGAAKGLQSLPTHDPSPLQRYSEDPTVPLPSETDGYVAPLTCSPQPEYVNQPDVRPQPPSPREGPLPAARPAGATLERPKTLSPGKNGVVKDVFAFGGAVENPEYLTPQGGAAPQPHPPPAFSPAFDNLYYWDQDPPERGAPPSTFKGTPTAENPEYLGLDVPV
Assay [3] can be described thus: reduced viability of SK-BR-3 breast cancer cells – cell-based, 24 h, human, pilot screen (AID 572;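 active = viability at or below 10% of carrier control in both of two separate runs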;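 also: compound exposure lasted between 18 and 24 h rather than exactly 24 h; 100% = carrier-treated control wells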). To be noted: SK-BR-3 viability, CellTiter-Glo luminescence, at 10 µM, stronger effect = lower value. On the technique in general: ATP-based viability assays read luminescence as a measure of living cells.
Assay [4] can be described thus: HUVEC growth inhibition – cell-based, human, primary screen (AID 575;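 active = viability at or below 30% in both replicate assays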;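 also: 100% = median of untreated cell wells with 0.1% DMSO on each plate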). Particulars: HUVEC proliferation, CellTiter-Glo luminescence, 72 h; at 10 µM; stronger effect = lower value. The method in brief: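 Material: primary human umbilical vein endothelial cells / Schedule: 72 h exposure, 37 °C, 5% CO2, 30 min RT equilibration / Signal: ATP-based CellTiter-Glo luminescent read / Read-out basis: percent of median DMSO-control luminescence / Control set: 32 DMSO-only cell-control wells (high), 32 MePR drug-control wells (low) per plate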

A short description of assay [5]: H69AR cell proliferation blockers – human, duplicate replicates, primary screen (AID 580;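 active = viability at or under a set limit in both replicates, limit being median viability minus 3 SD, cut at about 48% in these data, passing the limit was not always enough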;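 also: 100% = mean luminescence of untreated wells and 0% = no signal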). To be noted: H69AR lung tumor cells viability, ATP luminescence, 72 h; at 10 µM; stronger effect = lower value.
Assay [6] in a line: MRP1 drug-resistance reversers in H69AR cells – cell-based, doxorubicin co-treatment, pilot screen (AID 601). Particulars: CellTiter-Glo, 72 h, at 10 µM; for differential viability (reversal): stronger effect = higher value.
A short description of assay [7]: yeast transport mutant growth inhibition pilot in 384-well plates, post-Golgi transport modulator project (AID 636; in the data active = inhibition above about 31%). To be noted: absorbance 615 nm, about 18 h, stronger effect = higher value.
Assay [8] is described as follows: growth suppression of yeast trafficking mutant, preliminary HTS, modulators of trafficking downstream of Golgi apparatus project, 1536-format plate, OD 615 nm (AID 637; in the data active = inhibition above about 30%). To be noted: yeast transport mutant growth, absorbance 615 nm, 18 h; stronger effect = higher value.
[9] abbreviates: H69AR cells + 2 uM doxorubicin, measured here: viability with 2 uM doxorubicin, stronger effect = lower value.
Where [10] appears, read: H69AR cells, compound alone cytotoxicity.

The structures appear in SMILES notation. Calls of active or inactive are those of the source.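 The calls were made as follows, unless noted: active = viability loss from added drug above about 55%, and viability with drug at most 40%, in both replicates (limit read from the data, passing the limit was not always enough); inconclusive = both conditions met in only one replicate; inactive = neither replicate meets both conditions.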

As to `Cc1ccc(-c2noc(CCC(=O)N3CCN(c4cccc(C(F)(F)F)c4)CC3)n2)cc1`, the viability in assay [1] is 87.5%; in assay [3] it was 87.5% (inactive); in assay [4] it was 71.2% (inactive); in assay [5] it was 93.1% (inactive); in assay [6] (setting [9]), 96.8%; in assay [6] (setting [10]) it was 93.1%. In addition, in assay [2], the Her2 level is 91% (inactive). For the same compound, in assay [6] (H69AR cells + 2 uM doxorubicin), the differential viability (reversal) was -3.76% (inactive). Also, the inhibition in assay [7] is -3.95% (inactive); in assay [8] it was -2.67% (inactive).

For the compound `Cc1ccc(C)c(N2CCN(C(=O)c3ccc(CS(=O)(=O)c4ccccc4C)o3)CC2)c1`, the viability in assay [1] was 82%; in assay [3], 82% (inactive); in assay [4], 50.8% (inactive); in assay [5] it was 11.8% (active); in assay [6] (setting [9]), 50.9%; in assay [6] (setting [10]), 11.8%. Moreover, the Her2 level in assay [2] is 66.5% (inactive). Further, the differential viability (reversal) in assay [6] (H69AR cells + 2 uM doxorubicin) is -39.1% (inactive). Moreover, the figures for the inhibition in assay [7] and in assay [8] were -3.16% (inactive) and 1.27% (inactive), respectively.

Take `COc1cc(S(=O)(=O)N2CCC(N3CCCCC3)CC2)ccc1-n1cnnn1`: the viability in assay [1] is 92.5%; in assay [3], 92.5% (inactive); in assay [4] it was 98.3% (inactive); in assay [5], 98% (inactive); in assay [6] (setting [9]), 89.3%; in assay [6] (setting [10]), 98%. Moreover, the Her2 level in assay [2] was 108% (inactive). The differential viability (reversal) in assay [6] (H69AR cells + 2 uM doxorubicin) was 8.69% (inactive). The results for the inhibition in assay [7] and in assay [8] were -3.78% (inactive) and -6.35% (inactive), respectively.

Turning to `Nc1cc(C(=O)O)ccc1Nc1ccc(F)c(F)c1`, the viability in assay [1] is 88%; in assay [3], 88% (inactive); in assay [4] it was 89.2% (inactive); in assay [5], 105% (inactive); in assay [6] (setting [9]), 94.3%; in assay [6] (setting [10]) it was 105%. Moreover, the Her2 level in assay [2] was 112% (inactive). Further, the differential viability (reversal) in assay [6] (H69AR cells + 2 uM doxorubicin) is 10.3% (inactive). The inhibition is 2.4% (inactive) in assay [7] and 4.75% (inactive) in assay [8].

With `CCn1c(SCC(=O)c2ccc(F)cc2)nnc1-c1ccoc1C`, the viability was 104% in assay [1]; 104% (inactive) in assay [3]; 104% (inactive) in assay [4]; 106% (inactive) in assay [5]; 86.9% in assay [6] (setting [9]); 106% in assay [6] (setting [10]). For the same compound, in assay [2], the Her2 level is 97.5% (inactive). Also, the differential viability (reversal) in assay [6] (H69AR cells + 2 uM doxorubicin) is 19.3% (inactive). In addition, the inhibition in assay [7] is -6.1% (inactive); in assay [8] it was -0.95% (inactive).

As for `COc1ccc(CNc2nc(NCc3ccc(OC)cc3)n(S(C)(=O)=O)n2)cc1`, the viability is 104% in assay [1]; 104% (inactive) in assay [3]; 92.6% (inactive) in assay [4]; 110% (inactive) in assay [5]; 101% in assay [6] (setting [9]); 110% in assay [6] (setting [10]). Moreover, in assay [2], the Her2 level was 114% (inactive). Besides, the differential viability (reversal) in assay [6] (H69AR cells + 2 uM doxorubicin) was 8.61% (inactive). The inhibition in assay [7] is 0% (inactive); in assay [8], 0.82% (inactive).

Consider `O=C(CCNC(=O)Cn1ccc2ccccc2c1=O)NCCN1CCc2ccccc2C1`, for which the viability is 118% in assay [1]; 118% (inactive) in assay [3]; 87.3% (inactive) in assay [4]; 91.8% (inactive) in assay [5]; 91% in assay [6] (setting [9]); 91.8% in assay [6] (setting [10]). Moreover, the Her2 level in assay [2] was 98% (inactive). The differential viability (reversal) in assay [6] (H69AR cells + 2 uM doxorubicin) is 0.755% (inactive). Besides, the inhibition in assay [7] is -7.63% (inactive); in assay [8] it was -8.18% (inactive).

Consider `O=C(CS(=O)(=O)c1cn(Cc2ccc(Cl)cc2)c2ccccc12)N1CCCC1`, for which the viability in assay [1] was 81.5%; in assay [3] it was 81.5% (inactive); in assay [4] it was 88.2% (inactive); in assay [5], 79.3% (inactive); in assay [6] (setting [9]), 82.3%; in assay [6] (setting [10]), 79.3%. For the same compound, the Her2 level in assay [2] is 92% (inactive). The differential viability (reversal) in assay [6] (H69AR cells + 2 uM doxorubicin) was -3.04% (inactive). For the same compound, the results for the inhibition in assay [7] and in assay [8] were -5.2% (inactive) and 1% (inactive), respectively.

For `O=C(CS(=O)(=O)Cc1ccccc1)N1CCc2ccccc2C1`, the viability in assay [1] is 94.5%; in assay [3], 94.5% (inactive); in assay [4], 86.4% (inactive); in assay [5], 101% (inactive); in assay [6] (setting [9]) it was 89.4%; in assay [6] (setting [10]), 101%. Besides, the Her2 level in assay [2] is 94.5% (inactive). For the same compound, the differential viability (reversal) in assay [6] (H69AR cells + 2 uM doxorubicin) is 11.5% (inactive). The inhibition in assay [7] is -5.6% (inactive); in assay [8], -1.61% (inactive).

Turning to `NC(=O)c1ccccc1NC(=O)CN1CCOCC1`, the viability in assay [1] was 106%; in assay [3], 106% (inactive); in assay [4] it was 104% (inactive); in assay [5] it was 88.1% (inactive); in assay [6] (setting [9]), 81.9%; in assay [6] (setting [10]), 88.1%. Further, the Her2 level in assay [2] was 87% (inactive). For the same compound, in assay [6] (H69AR cells + 2 uM doxorubicin), the differential viability (reversal) was 6.19% (inactive). Besides, the inhibition in assay [7] is -1.87% (inactive); in assay [8], 0.32% (inactive).

`CCN(CC)CCN1C(=O)Cn2c(C)c(C)c3cccc1c32`: the viability is 108% in assay [1]; 108% (inactive) in assay [3]; 95.7% (inactive) in assay [4]; 84.6% (inactive) in assay [5]; 86.5% in assay [6] (setting [9]); 84.6% in assay [6] (setting [10]). In addition, the Her2 level in assay [2] was 92.5% (inactive). Also, the differential viability (reversal) in assay [6] (H69AR cells + 2 uM doxorubicin) was -1.94% (inactive). Moreover, the results for the inhibition in assay [7] and in assay [8] were -7.47% (inactive) and -1.75% (inactive), respectively.

For `O=C1OC2(c3ccccc3)C3CCCC2C13`, the viability in assay [1] is 100%; in assay [3], 100% (inactive); in assay [4] it was 97.3% (inactive); in assay [5], 100% (inactive); in assay [6] (setting [9]) it was 92.4%; in assay [6] (setting [10]), 100%. For the same compound, the Her2 level in assay [2] is 120% (inactive). The differential viability (reversal) in assay [6] (H69AR cells + 2 uM doxorubicin) was 7.76% (inactive). For the same compound, the inhibition in assay [7] was -6.44% (inactive); in assay [8], 5.87% (inactive).

For `Cc1nn(C)c(C)c1CN(C)C(=O)c1cc2nc(-c3ccco3)cc(C(F)(F)F)n2n1`, the viability is 77% in assay [1]; 77% (inactive) in assay [3]; 109% (inactive) in assay [4]; 86.6% (inactive) in assay [5]; 85.9% in assay [6] (setting [9]); 86.6% in assay [6] (setting [10]). In addition, the Her2 level in assay [2] is 94.5% (inactive). Further, the differential viability (reversal) in assay [6] (H69AR cells + 2 uM doxorubicin) was 0.655% (inactive). The inhibition was 1.67% (inactive) in assay [7] and -9.33% (inactive) in assay [8].

`CCC1C(=O)N=C(SCC(=O)Nc2cccc3ccccc23)NC1=O` (stereo not given): the viability in assay [1] was 112%; in assay [3], 112% (inactive); in assay [4], 106% (inactive); in assay [5], 82.3% (inactive); in assay [6] (setting [9]) it was 92.1%; in assay [6] (setting [10]), 82.3%. Besides, the Her2 level in assay [2] is 100% (inactive). The differential viability (reversal) in assay [6] (H69AR cells + 2 uM doxorubicin) is -9.84% (inactive). Besides, the values for the inhibition in assay [7] and in assay [8] were -3.24% (inactive) and 0.63% (inactive), respectively.

As for `Cc1ccc(-c2noc(CCC(=O)NC3CCCc4ccccc43)n2)cc1` (stereo not given), the viability in assay [1] is 75%; in assay [3], 75% (inactive); in assay [4], 83.6% (inactive); in assay [5], 92.5% (inactive); in assay [6] (setting [9]), 86.4%; in assay [6] (setting [10]), 92.5%. Moreover, the Her2 level in assay [2] is 85.5% (inactive). Moreover, the differential viability (reversal) in assay [6] (H69AR cells + 2 uM doxorubicin) is 6.05% (inactive). For the same compound, the inhibition in assay [7] is -4.87% (inactive); in assay [8], -4.67% (inactive).

Turning to `CC(C)(C)OC(=O)NCCc1nnc(SCC(=O)c2ccc(Cl)cc2)o1`, the viability in assay [1] is 97.5%; in assay [3], 97.5% (inactive); in assay [4] it was 93.1% (inactive); in assay [5] it was 105% (inactive); in assay [6] (setting [9]), 92.4%; in assay [6] (setting [10]), 105%. For the same compound, in assay [2], the Her2 level is 106% (inactive). Also, the differential viability (reversal) in assay [6] (H69AR cells + 2 uM doxorubicin) is 13% (inactive). Further, the inhibition in assay [7] was -0.78% (inactive); in assay [8], -3.83% (inactive).
